We go through seven molecules from ChEMBL document CHEMBL1141588, “Pyrrolo[2,3-a]carbazoles as potential cyclin dependent kinase 1 (CDK1) Inhibitors. Synthesis, biological evaluation, and binding mode through docking simulations” (J Med Chem, 2008).

The target of assay [1] is Cyclin-dependent kinase 1/cyclin B1 (Homo sapiens, UniProt P06493). As to the kind of experiment: Inhibition of CDK1/cyclin B by MESACUP assay. The class given is protein-complex assay.
Assay [2] addresses Vascular endothelial growth factor receptor 3 (Homo sapiens) (UniProt P35916). As to the kind of experiment: Inhibition of Flt4 upto 50 uM.
Assay [3] deals with T1, Cyclin-dependent kinase 1/cyclin B1 (Homo sapiens) (UniProt P06493+P14635). As to the kind of experiment: Inhibition of CDK1/cyclin B at 30 uM. Type of assay: protein-complex assay.
T1 sequence (P06493 whole entry, looked up): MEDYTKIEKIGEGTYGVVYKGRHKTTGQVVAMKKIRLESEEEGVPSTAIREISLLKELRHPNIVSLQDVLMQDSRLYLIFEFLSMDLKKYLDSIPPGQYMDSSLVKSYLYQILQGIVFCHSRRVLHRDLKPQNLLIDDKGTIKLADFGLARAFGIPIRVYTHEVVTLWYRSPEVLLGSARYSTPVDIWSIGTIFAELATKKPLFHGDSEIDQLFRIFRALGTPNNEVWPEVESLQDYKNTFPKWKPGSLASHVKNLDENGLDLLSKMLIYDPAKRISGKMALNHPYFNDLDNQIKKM
T1 sequence (P14635 whole entry, looked up): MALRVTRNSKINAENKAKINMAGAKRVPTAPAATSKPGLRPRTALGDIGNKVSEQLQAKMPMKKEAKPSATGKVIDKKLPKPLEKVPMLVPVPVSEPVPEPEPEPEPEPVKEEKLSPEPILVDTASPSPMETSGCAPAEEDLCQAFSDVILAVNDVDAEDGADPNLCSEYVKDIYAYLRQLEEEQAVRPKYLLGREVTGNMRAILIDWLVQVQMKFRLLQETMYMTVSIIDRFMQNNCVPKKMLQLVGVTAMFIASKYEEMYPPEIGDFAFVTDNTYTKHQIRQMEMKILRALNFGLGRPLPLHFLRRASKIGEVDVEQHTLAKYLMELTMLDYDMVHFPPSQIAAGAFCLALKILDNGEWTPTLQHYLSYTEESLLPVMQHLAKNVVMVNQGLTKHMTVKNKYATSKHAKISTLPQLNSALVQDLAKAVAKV
For assay [4], the target named is T1, Cyclin-dependent kinase 1/cyclin B1 (Homo sapiens). As to the kind of experiment: Inhibition of CDK1/cyclin B at 100 uM. The class given is protein-complex assay. The procedure, abridged:
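CDK1/cyclin B complex activity measured in vitro with the MESACUP cdc2 kinase assay kit. Compounds were tested at 100 µM. Activity was expressed as % CDK1 activity relative to untreated control samples, as mean ± SEM, with statistical comparison against control (P < 0.05, P < 0.001).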

The target in assay [5] is Angiopoietin-1 receptor (Homo sapiens) (UniProt Q02763). The assay is described as follows: Inhibition of Tie2 upto 50 uM.
Sequence of Angiopoietin-1 receptor (Homo sapiens) (Q02763 whole entry): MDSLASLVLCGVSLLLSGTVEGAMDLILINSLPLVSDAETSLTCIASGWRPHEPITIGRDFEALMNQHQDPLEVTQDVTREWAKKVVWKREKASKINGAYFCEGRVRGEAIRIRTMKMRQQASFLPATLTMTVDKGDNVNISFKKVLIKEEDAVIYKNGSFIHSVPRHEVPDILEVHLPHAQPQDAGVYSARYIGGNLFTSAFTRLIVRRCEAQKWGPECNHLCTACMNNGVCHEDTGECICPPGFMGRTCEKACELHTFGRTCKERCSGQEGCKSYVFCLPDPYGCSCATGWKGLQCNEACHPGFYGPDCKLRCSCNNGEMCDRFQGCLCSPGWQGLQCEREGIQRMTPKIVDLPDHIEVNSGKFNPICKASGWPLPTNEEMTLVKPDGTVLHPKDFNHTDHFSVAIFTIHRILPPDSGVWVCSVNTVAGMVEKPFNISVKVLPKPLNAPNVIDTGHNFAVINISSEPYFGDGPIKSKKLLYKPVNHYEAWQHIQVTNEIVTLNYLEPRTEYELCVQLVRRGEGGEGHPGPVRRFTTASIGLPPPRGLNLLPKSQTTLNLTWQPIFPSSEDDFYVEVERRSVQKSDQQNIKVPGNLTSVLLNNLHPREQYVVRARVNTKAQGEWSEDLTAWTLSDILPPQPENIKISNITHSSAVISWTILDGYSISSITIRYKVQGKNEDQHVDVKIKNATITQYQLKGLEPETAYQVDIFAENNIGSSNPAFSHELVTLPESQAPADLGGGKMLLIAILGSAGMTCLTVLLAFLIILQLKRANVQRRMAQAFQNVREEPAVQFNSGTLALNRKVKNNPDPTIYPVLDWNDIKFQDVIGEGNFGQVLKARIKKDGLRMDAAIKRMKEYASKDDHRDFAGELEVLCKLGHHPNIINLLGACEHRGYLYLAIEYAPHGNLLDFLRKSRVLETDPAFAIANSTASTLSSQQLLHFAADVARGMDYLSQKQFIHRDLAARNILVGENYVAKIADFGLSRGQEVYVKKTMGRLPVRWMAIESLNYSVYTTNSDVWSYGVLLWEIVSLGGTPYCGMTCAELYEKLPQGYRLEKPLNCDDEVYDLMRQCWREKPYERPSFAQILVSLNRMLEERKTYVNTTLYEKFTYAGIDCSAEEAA
Assay [6] can be described thus: Inhibition of FGFR upto 50 uM.
Assay [7] in a line: Inhibition of CDK1/cyclin E at 50 uM.
Assay [8] addresses Epidermal growth factor receptor (Homo sapiens) (UniProt P00533). The assay is described as follows: Inhibition of EGFR upto 50 uM.
In assay [9] the target is Vascular endothelial growth factor receptor 2 (Homo sapiens) (UniProt P35968). As to the kind of experiment: Inhibition of KDR upto 50 uM.
Assay [10] is described as follows: Inhibition of CDK1/cyclin A at 50 uM.
The nature of assay [11]: Inhibition of IGFR upto 50 uM.

As a reminder, the IC50 is the concentration at which inhibition is half-maximal. A higher IC50 goes with weaker potency. In general, inhibition refers to the drop in the measured response relative to a control, in per cent. A high value points to a strong effect.

Molecules are shown by their SMILES. Activity calls are given as the source filed them. No cut-off for these calls is given here. A value given as a limit tells only on which side of the number the result lay.

Sequence of Cyclin-dependent kinase 1/cyclin B1 (P06493 whole entry): as the sequence (P06493 whole entry, looked up) above
Sequence of Cyclin-dependent kinase 1/cyclin B1 (P14635 whole entry, further chain): as the sequence (P14635 whole entry, looked up) above
Sequence of Vascular endothelial growth factor receptor 3 (Homo sapiens) (P35916 whole entry): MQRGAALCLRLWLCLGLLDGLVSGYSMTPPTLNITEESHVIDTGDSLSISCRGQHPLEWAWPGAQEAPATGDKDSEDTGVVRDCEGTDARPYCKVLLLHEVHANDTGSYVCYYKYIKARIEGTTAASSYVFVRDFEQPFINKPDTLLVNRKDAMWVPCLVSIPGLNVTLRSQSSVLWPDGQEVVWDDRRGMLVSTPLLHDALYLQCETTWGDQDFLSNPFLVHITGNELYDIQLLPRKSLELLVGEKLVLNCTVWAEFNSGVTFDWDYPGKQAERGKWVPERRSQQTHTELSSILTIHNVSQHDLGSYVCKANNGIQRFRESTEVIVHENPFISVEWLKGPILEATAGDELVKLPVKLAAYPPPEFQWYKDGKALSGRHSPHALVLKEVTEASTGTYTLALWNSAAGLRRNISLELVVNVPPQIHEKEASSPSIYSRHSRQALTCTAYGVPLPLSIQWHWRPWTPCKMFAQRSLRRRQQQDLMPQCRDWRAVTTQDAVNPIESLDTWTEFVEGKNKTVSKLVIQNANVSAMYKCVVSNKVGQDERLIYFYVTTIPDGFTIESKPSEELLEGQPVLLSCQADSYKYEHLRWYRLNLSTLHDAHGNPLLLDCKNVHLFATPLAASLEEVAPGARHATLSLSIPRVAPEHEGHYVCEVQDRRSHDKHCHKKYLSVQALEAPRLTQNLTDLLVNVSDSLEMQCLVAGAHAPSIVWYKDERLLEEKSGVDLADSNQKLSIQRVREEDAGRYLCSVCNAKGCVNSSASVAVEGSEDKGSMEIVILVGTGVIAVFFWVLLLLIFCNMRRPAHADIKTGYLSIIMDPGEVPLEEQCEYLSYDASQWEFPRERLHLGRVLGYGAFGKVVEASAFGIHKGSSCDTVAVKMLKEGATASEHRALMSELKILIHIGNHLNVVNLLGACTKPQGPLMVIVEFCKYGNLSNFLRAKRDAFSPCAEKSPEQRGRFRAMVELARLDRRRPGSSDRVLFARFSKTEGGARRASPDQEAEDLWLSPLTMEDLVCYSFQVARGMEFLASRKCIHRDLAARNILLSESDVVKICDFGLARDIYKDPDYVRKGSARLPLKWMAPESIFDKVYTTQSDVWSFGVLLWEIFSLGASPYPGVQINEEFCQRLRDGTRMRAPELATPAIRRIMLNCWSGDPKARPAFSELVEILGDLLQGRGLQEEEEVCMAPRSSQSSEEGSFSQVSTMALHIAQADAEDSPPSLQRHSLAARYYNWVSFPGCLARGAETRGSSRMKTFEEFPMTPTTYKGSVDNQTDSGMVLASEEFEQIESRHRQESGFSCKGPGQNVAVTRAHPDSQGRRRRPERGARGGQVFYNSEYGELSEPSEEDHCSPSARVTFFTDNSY
Sequence of Epidermal growth factor receptor (Homo sapiens) (P00533 whole entry): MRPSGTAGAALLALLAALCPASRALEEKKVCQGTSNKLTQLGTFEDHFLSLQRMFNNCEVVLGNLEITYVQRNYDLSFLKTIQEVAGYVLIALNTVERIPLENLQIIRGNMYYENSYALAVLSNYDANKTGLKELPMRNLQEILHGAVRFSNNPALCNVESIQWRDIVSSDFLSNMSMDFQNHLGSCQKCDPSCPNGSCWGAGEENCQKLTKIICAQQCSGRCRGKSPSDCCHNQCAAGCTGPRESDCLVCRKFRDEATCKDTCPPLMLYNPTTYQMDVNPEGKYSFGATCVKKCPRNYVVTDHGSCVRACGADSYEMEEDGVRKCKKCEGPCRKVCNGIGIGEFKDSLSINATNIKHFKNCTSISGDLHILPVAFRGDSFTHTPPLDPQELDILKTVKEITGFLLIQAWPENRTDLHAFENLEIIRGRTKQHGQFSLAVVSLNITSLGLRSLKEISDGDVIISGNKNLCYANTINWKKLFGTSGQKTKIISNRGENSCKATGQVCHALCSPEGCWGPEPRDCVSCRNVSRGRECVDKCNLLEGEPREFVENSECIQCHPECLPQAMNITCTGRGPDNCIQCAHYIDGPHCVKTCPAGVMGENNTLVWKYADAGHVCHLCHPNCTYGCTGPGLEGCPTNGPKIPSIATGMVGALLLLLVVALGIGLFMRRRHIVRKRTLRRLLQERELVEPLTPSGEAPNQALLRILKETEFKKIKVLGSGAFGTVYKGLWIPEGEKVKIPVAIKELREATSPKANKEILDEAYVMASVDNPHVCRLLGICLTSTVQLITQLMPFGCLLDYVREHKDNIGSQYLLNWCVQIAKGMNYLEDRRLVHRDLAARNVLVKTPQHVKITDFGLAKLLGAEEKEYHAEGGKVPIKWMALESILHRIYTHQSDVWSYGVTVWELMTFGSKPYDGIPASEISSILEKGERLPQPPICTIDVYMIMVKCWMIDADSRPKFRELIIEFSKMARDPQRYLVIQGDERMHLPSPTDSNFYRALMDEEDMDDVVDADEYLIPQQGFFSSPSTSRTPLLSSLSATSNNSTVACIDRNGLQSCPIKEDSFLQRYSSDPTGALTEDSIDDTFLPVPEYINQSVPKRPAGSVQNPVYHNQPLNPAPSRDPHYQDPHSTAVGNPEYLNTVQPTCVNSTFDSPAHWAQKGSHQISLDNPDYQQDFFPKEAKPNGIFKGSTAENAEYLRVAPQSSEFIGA

Molecule `CCOC(=O)c1cc2ccc3c([nH]c4cccc(Cl)c43)c2[nH]1` yielded a concentration for half-maximal inhibition (IC50) in assay [1] greater than 100 µM.
On the same count and under the same terms, the result for `CCOC(=O)c1cc2ccc3c4ccccc4[nH]c3c2[nH]1` reads greater than 100 µM; that for `CCOC(=O)c1cc2ccc3c4cc(Cl)ccc4[nH]c3c2[nH]1`, greater than 100 µM.
For `CCOC(=O)c1cc2ccc3c4cccc(Cl)c4[nH]c3c2[nH]1`, the outcome in [2], in [5], in assay [6], in assay [7], in [8] and in [9] was inactive. Further, the result in assay [10] and in [11] was inactive. Further, the inhibition was 50% in assay [3] and 90% in [4]. Further, half-maximal inhibition in [1] (IC50) was put at 15 µM.
On to `CCOC(=O)c1cc2ccc3c4ccc(Cl)cc4[nH]c3c2[nH]1`, for which, in [1], the IC50 is greater than 100 µM.
Same read-out and setting: next, `CCOC(=O)c1cc2ccc3c4cc(C)ccc4[nH]c3c2[nH]1`: greater than 100 µM.
The same measure, in the same setting: the result for `CCOC(=O)c1cc2ccc3c4cc(OC)ccc4[nH]c3c2[nH]1` reads greater than 100 µM.
